Data reported in ChEMBL document CHEMBL1147365, “A screen for inhibitors of DNA recombination: identification of two new spirostanol glycosides from Chamaedorea linearis” (J Nat Prod, 1993).
The source made the active and inactive calls. The rule behind the calls is not given here.

Columns and labels:
Saccharomyces cerevisiae [1] = experiment: DNA damaging activity against […] assessed as drug concentration required to produce 12 mm zone of inhibition up to 800 ug/well by agar diffusion assay; format: functional, organism-based; conditions: W303-1A
Saccharomyces cerevisiae [2] = experiment: DNA damaging activity against […] assessed as drug concentration required to produce 12 mm zone of inhibition by agar diffusion assay; format: functional, W303-1A
L1210 [3] = experiment: Antiproliferative activity against mouse L1210 cells up to 32 uM; format: functional, cell-based
How it was run: (§1)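 Murine L1210 cells were grown in suspension culture and proliferation was measured.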

L1210 [4] = experiment: Antiproliferative activity against mouse L1210 cells; format: functional, cell-based; how it was run: as §1

Structure (SMILES) | Activity (Saccharomyces cerevisiae [1]) | further results
CO[C@H]1C[C@H](O[C@H]2CC[C@]3(C=O)[C@H]4CC[C@]5(C)[C@@H](C6=CC(=O)OC6)CC[C@]5(O)[C@@H]4CC[C@]3(O)C2)O[C@H](C)[C@H]1O[C@H]1O[C@@H](CO)[C@H](O[C@@H]2O[C@H](CO)[C@@H](O)[C@H](O)[C@H]2O)[C@@H](O)[C@@H]1O | inactive | 
C[C@H]1O[C@@H](O[C@H]2[C@@H](O)C[C@H](O[C@H]3[C@@H](O)C[C@H](O[C@H]4CC[C@@]5(C)[C@H](CC[C@@H]6[C@@H]5C[C@@H](O)[C@]5(C)[C@@H](C7=CC(=O)OC7)CC[C@]65O)C4)O[C@@H]3C)O[C@@H]2C)C[C@H](O)[C@@H]1O | inactive | 
C[C@@H]1O[C@@H](O[C@H]2CC[C@]3(C=O)[C@H]4CC[C@]5(C)[C@@H](C6=CC(=O)OC6)CC[C@]5(O)[C@@H]4CC[C@]3(O)C2)[C@H](O)[C@H](O)[C@H]1O | inactive | 
C[C@H]1O[C@@H](O[C@H]2[C@@H](O)C[C@H](O[C@H]3[C@@H](O)C[C@H](O[C@H]4CC[C@@]5(C)[C@H](CC[C@@H]6[C@@H]5CC[C@]5(C)[C@@H](C7=CC(=O)OC7)[C@@H](O)C[C@]65O)C4)O[C@@H]3C)O[C@@H]2C)C[C@H](O)[C@@H]1O | inactive | 
CO[C@H]1[C@H](O)[C@H](O[C@H]2CC[C@@]3(C)[C@H](CC[C@@H]4[C@@H]3CC[C@]3(C)[C@@H](C5=CC(=O)OC5)CC[C@]43O)C2)O[C@@H](C)[C@@H]1O | inactive | 
C[C@@H]1O[C@@H](O[C@H]2C[C@@H](O)[C@]3(CO)[C@H]4[C@H](O)C[C@]5(C)[C@@H](C6=CC(=O)OC6)CC[C@]5(O)[C@@H]4CC[C@]3(O)C2)[C@H](O)[C@H](O)[C@H]1O | inactive | 
C[C@H]1CC[C@@]2(OC1)O[C@H]1C[C@H]3[C@@H]4CC[C@H]5C[C@@H](O)C[C@@H](O[C@H]6O[C@@H](C)[C@@H](OS(=O)(=O)O)[C@@H](O)[C@@H]6O)[C@]5(C)[C@H]4CC[C@]3(C)[C@H]1[C@@H]2C |  | IC12 (Saccharomyces cerevisiae [2]): 3.5 µg; Activity (L1210 [3]): inactive
C[C@H]1CC[C@@]2(OC1)O[C@H]1C[C@H]3[C@@H]4CC[C@H]5C[C@@H](O)C[C@@H](O[C@H]6O[C@@H](C)[C@@H](O)[C@@H](O)[C@@H]6O)[C@]5(C)[C@H]4CC[C@]3(C)[C@H]1[C@@H]2C [BRISBAGENIN FUCOSIDE] |  | IC50 (L1210 [4]): 5 µM; IC12 (Saccharomyces cerevisiae [2]): 2.6 µg; Activity (L1210 [3]): inactive
